High-throughput results from PubChem.
Shown are actives, neighbours in structure and some others; about 4.1% of the full set was active somewhere.
UPR XBP1 act – adaptive UPR (XBP1) activation; AID 463104; activation, % at 20 µM; 330,000 tested, 0.33% active; CHO-XBP1 luciferase reporter, IRE1-XBP1 UPR activation, luminescence; percent of tunicamycin response, DMSO as zero;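 active = versus positive control, 20 µM dose yields 30% or more activation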;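 also: 100% = tunicamycin at 10 µg/mL and 0% = DMSO only wells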
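Material: CHO-XBP1 cells stably carrying IRE1-XBP1-driven luciferase reporter / Amount: 1000 cells per well / Compound: 20 µM, 1% DMSO / Times: 6 h treatment, 37 °C / Detection: luciferase luminescence / Measure: % activation of reporter signal versus tunicamycin and DMSO controls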
Apaf1 inhib – blocks human Apaf-1 apoptosome activity. O14727. reconstituted apoptosome caspase-3 activity, DEVD-Rh110 fluorescence. inhibition, % at 20 µM. 330,000 tested, 0.71% active; active = inhibition of at least 40% at 20 µM;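 also: plate controls were DMSO wells for no effect and DEVD-CHO caspase inhibitor wells for full effect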
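Assay system – apoptosome proteins · Medium – Hepes buffer, pH 7.5 · Also added – cytochrome c with DEVD-Rh110 · Timing – 30 min compound preincubation, 50 min activation, room temperature · Detection – Rh110 fluorescence, excitation 480 nm, emission 540 nm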
UBC13 inh – blocks human UBC13 polyubiquitin chain formation; inhibition, % at 20 µM; TR-FRET; AID 485273; 330,000 tested, 0.47% active; P61088; in the data active = inhibition above about 45%, passing the limit was not always enough
Target sequence (P61088 whole entry, looked up): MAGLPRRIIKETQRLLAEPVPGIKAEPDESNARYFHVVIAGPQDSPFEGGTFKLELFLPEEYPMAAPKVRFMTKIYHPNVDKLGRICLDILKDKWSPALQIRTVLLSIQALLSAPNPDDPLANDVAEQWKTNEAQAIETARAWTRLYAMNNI
CHOP UPR activ – apoptotic UPR (CHOP) activation; CHO-CHOP luciferase reporter, luminescence; percent of tunicamycin response over DMSO baseline; activation, % at 10 µM; 330,000 tested, 0.34% active;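 active = at 10 µM dose, activation of 40% or more, normalized to positive control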;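 also: 100% = tunicamycin at 10 µg/mL and 0% = DMSO alone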
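Test system: CHO-CHOP cells, stable luciferase reporter of PERK-eIF2a-CHOP signalling | Quantity: 500 CHO-CHOP cells per well | Buffer or medium: F12 plus 10% serum | Compound dosing: 10 µM single point, 0.5% DMSO | Schedule: 6 h compound treatment, 37 °C | Signal: Luciferase luminescence | Control set: Tunicamycin high control, DMSO low control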
Mdm2-MdmX inh – inhibitors of human Mdm2/MdmX interaction; O15151+Q00987; SaOS-2 split-luciferase Mdm2/MdmX complementation, luminescence; inhibition, % at 8 µM; 330,000 tested, 3% active;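 active = inhibition of at least 50% at 8 µM in the primary screen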
Casp3 counter – caspase-3 inhibition (UBC13 counter-screen); shares compounds with UBC13 inh; Recombinant caspase-3, Caspase-Glo 3/7 luminescence, 60 min; inhibition, % at 20 µM; 1,400 tested, 4% active; AID 488856;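 active = mean inhibition across replicates above about 26%, limit read from the data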;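 also: plate controls were DMSO with caspase-3 for no effect and DMSO wells lacking enzyme for full effect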
Target sequence (P42574 whole entry, looked up): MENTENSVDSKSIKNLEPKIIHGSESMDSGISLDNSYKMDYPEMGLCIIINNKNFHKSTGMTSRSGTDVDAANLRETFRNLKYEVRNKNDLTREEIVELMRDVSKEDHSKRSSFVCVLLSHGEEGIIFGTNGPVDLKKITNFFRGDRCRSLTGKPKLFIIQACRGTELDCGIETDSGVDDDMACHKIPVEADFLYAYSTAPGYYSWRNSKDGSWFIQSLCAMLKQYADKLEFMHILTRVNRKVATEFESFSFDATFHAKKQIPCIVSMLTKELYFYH
UBC13 conf – confirmation of human UBC13 polyubiquitin inhibitors; inhibition, % at 10 µM; 1,400 tested, 68% active; UBC13 polyubiquitination, TR-FRET, biochemical; shares compounds with UBC13 inh; in the data active = inhibition above about 45%
Mdm2 MdmX conf – human Mdm2/MdmX binding inhibition, confirmed | shares compounds with Mdm2-MdmX inh | luminescent assay | inhibition, % at 8 µM | 10,000 tested, 55% active; in the data active = inhibition above about 40%
FLuc counter – inhibits full-length luciferase, flagging false Mdm2/MdmX hits | inhibition, % at 8 µM | shares compounds with Mdm2-MdmX inh | AID 504607 | 6,200 tested, 77% active | SaOS-2 full-length luciferase counterscreen, luminescence;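 active = mean inhibition at 8 µM reaching about 37%, which flags the compound as non-specific, limit read from the data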;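 also: p53-null SaOS-2 cells with luciferase driven by a doxycycline-inducible promoter; compound on cells about two nights before reading with doxycycline added after day one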
Apaf-1 inh conf – confirmation of Apaf-1 inhibitors; shares compounds with Apaf1 inhib; reconstituted apoptosome, caspase-3 DEVD-Rh110 fluorescence; inhibition, % at 20 µM; 1,800 tested, 25% active;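 active = mean inhibition of at least 40% at 20 µM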;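 also: plate controls were DMSO wells for no effect and DEVD-CHO caspase inhibitor control wells for full effect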
Rh110 interf inh – Rh110 signal interference in Apaf-1 inhibitor counter-screen; 1,800 tested, under 10 active; shares compounds with Apaf1 inhib; AID 504615; activation (fluorescence interference), % at 20 µM; Rh110 fluorescence interference, quenched caspase reaction;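 active = signal rise of 40% or more at 20 µM, treated as a fluorescence artifact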
Apaf1 inh interf – counter-screen for Apaf-1 inhibitors: fluorescence interference, dose response. IC50, µM. AID 588538. 460 tested, under 10 active. fluorescence interference counterscreen, Apaf-1 assay format. shares compounds with Apaf1 inhib; call rule not given here
* hit, by the source's call; . = not tested or not shown.

SMILES	UPR XBP1 act	Apaf1 inhib	UBC13 inh	CHOP UPR activ	Mdm2-MdmX inh	Casp3 counter	UBC13 conf	Mdm2 MdmX conf	Apaf-1 inh conf	Rh110 interf inh	others
COc1ccc(NS(=O)(=O)c2ccc(C)c(NC(=O)CN3C(=O)NC4(CCCC4)C3=O)c2)cc1	-1	82*	106*	1	8	0	55*	.	58*	2	Apaf1 inh interf=>100
Cc1cc(N2CCOCC2)nc(NCc2ccccc2)n1	-3	-19	4	3	23	.	.	.	.	.
O=C(c1ccc(Cn2cc([N+](=O)[O-])cn2)o1)N1CCCCCC1	-4	6	3	0	16	.	.	.	.	.
CCCCCCCCCCC[N+](C)(C)CC/C=C1/c2ccccc2Sc2ccc(Cl)cc21	0	75*	106*	1	78*	3	118*	69*	88*	28	FLuc counter=29;Apaf1 inh interf=>100
CN(C)CCNc1ncnc2oc(-c3ccccc3)c(-c3ccccc3)c12	0	12	5	2	46	.	.	.	.	.
C=CCN(CC=C)c1cnn(-c2nc3ccccc3[nH]2)c(=O)c1Cl	-4	-14	10	2	-179	.	.	.	.	.
COc1ccc(C(CCN2CCCCC2)c2c(OC)cc(OC)c3c(-c4ccccc4)cc(=O)oc23)cc1 (stereo unspecified)	18	55*	68*	3	94*	-4	37	40	27	6
COc1ccc(C[C@H]2CN3C(=NC[C@@H]3Cc3ccc(O)cc3)N2CCNC(=O)c2ccc(C)c(Br)c2)cc1	2	33	74*	1	53*	0	56*	26	.	.
CCOC(=O)C1=C(c2ccccc2)Nc2ncnn2C1c1ccc(C(=O)O)cc1 (stereo unspecified)	-1	-22	-6	1	-49	.	.	.	.	.
Cc1cccc(Nc2nc(-c3cccs3)cs2)n1	3	15	9	0	-231	.	.	.	.	.
COC(=O)C1=C(C)N(Cc2ccccc2)C(=NCCc2c[nH]c3ccccc23)N[C@H]1c1cccc(C(F)(F)F)c1	17	78*	74*	3	100*	1	86*	41*	43*	0	FLuc counter=58*;Apaf1 inh interf=>100
CN(C)c1ccc(NC(=O)COC(=O)c2ccc3c(c2)OCO3)cc1	0	4	7	0	-2	.	.	.	.	.
CCOc1ccc(NC(=O)CCc2nnc3ccc(N4CCC5(CC4)OCCO5)nn23)cc1	0	-9	-6	1	10	.	.	.	.	.
COC(=O)[C@H](CC(C)C)N(Cc1ccccc1)S(=O)(=O)N(Cc1ccc(OC)cc1)[C@@H](CC(C)C)C(=O)OC	-1	16	6	7	29	.	.	.	.	.
O=C(COC(=O)Cc1n[nH]c(=O)c2ccccc12)Nc1ccc(Cl)cc1F	-3	-16	-2	-2	22	.	.	.	.	.
CCOc1ccc(S(=O)(=O)N2CCCCC2)cc1NC(=O)CN1C(=O)NC(C)(c2ccc(C)cc2)C1=O (stereo unspecified)	-3	28	-1	1	-12	.	.	.	.	.
Cc1ccc(C(=O)NCCN2C3=NC[C@@H](Cc4ccccc4)N3C[C@H]2Cc2ccc(O)cc2)cc1Br	-1	32	104*	0	81*	-3	93*	25	.	.
CCOC(=O)c1c(S(=O)(=O)N(C)C2CCCCC2)c(C)n(C)c1C	-6	-4	-1	0	8	.	.	.	.	.
C#CCOCCOCCOCCNc1nc(N2CCN(C(=O)[C@H]([C@@H](C)CC)n3cc(CCCCN)nn3)CC2)nc(N2CCN(C(=O)[C@H]([C@@H](C)CC)n3cc(CCCN=C(N)N)nn3)CC2)n1	0	46*	53*	1	-18	-2	48*	.	3	5
CCN1CCN(S(=O)(=O)c2ccc(Cl)c(C(=O)N(C)Cc3cccs3)c2)CC1	0	58*	49*	-1	-1	-3	55*	.	31	1
CC(C)(C)c1ccc(C(=O)COC(=O)CN2C(=O)NC3(CCCC3)C2=O)cc1	-4	10	0	0	10	.	.	.	.	.
C#CCOCCOCCOCCNc1nc(N2CCN(C(=O)[C@H](CCCCN)n3cc([C@@H](N)[C@H](C)CC)nn3)CC2)nc(N2CCN(C(=O)[C@H](CCCCN)n3cc([C@@H](N)CC(N)=O)nn3)CC2)n1	1	44*	99*	0	-13	-1	107*	.	0	-3
COc1ccc(C2/C(=C(/O)c3ccc(Br)cc3)C(=O)C(=O)N2C)cc1 (stereo unspecified)	-5	-12	-7	1	10	.	.	.	.	.
O=C(CCN1C(=O)c2ccccc2C1=O)Nc1ccccc1C(=O)N1CCOCC1	0	-3	-1	-2	13	.	.	.	.	.
COc1ccc(NS(=O)(=O)c2cc(C(=O)N3CCC3)ccc2C)cc1	0	48*	71*	-1	13	3	77*	.	13	4
CCCCCCCCCCCCCCCCn1cc[n+](C)c1	3	80*	73*	23	93*	-3	99*	91*	44*	14	FLuc counter=4;Apaf1 inh interf=>100
C#CCOCCOCCOCCNc1nc(N2CCOCC2)nc(N2CCN(C(=O)[C@H](CCCCN)n3cc(CN)nn3)CC2)n1	4	49*	96*	0	10	-2	89*	.	0	7
CN(C)C/C=C/C(=O)Nc1cccc(-c2c[nH]c3ncnc(Oc4ccc(NC(=O)CC(=O)Nc5ccc(F)cc5)cc4F)c23)c1	-3	63*	112*	-1	68*	3	117*	2	22	1
O=C(O)CC(C(=O)O)N1C(=O)/C(=C/C=C/c2ccco2)SC1=S (stereo unspecified)	0	85*	74*	1	11	2	48*	.	49*	1	Apaf1 inh interf=>100
